This is an account of results in ChEMBL document CHEMBL3352107, “Development of radamide analogs as Grp94 inhibitors” (Bioorg Med Chem, 2014).

The source made the active and inactive calls. No cut-off for these calls is given here.

The target in data set [1] is Endoplasmin (Homo sapiens) (UniProt P14625). Kind of data set: Binding affinity to Gpr94 in human MDA-MB-231 cells assessed as conformational change using 9G10 antibody by immunoblotting analysis. Format: cell-based. The essentials: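 MDA-MB-231 cells treated overnight at 10 μM (high) or 1 μM (low). Radicicol 15 μM was the positive control and DMSO the negative control. Detergent lysates immunoprecipitated with the conformation-specific anti-Grp94 antibody 9G10, which recognizes only open, unliganded Grp94, on protein G magnetic beads. Precipitates immunoblotted for Grp94.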
(A western blot detects proteins with antibodies after separation by electrophoresis.)

Data set [2] has as its target Heat shock protein HSP 90-alpha (Homo sapiens) (UniProt P07900). Kind of data set: Inhibition of Hsp90alpha in human RPMI18226 cells assessed as Akt degradation at 5 fold antiproliferative IC50 concentration by Western blot analysis. The data set is classed as cell-based. The essentials: (§1)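 Cells plated in 6-well plates and exposed 24 h to high and low compound concentrations, 15 μM radicicol, or DMSO only (0.25% DMSO final). Lysed in MPER with protease inhibitors on ice and clarified at 4°C. Protein measured by BCA. 20 μg per lane run reducing on SDS-PAGE, blotted to PVDF and probed with specific antibodies, HRP secondary, chemiluminescence. For IGF-II, medium volumes normalized to equal actin were blotted.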

Data set [3] has the same target. Nature of the data set: Inhibition of Hsp90alpha in human RPMI18226 cells assessed as cyclin D1 degradation at 5 fold antiproliferative IC50 concentration by Western blot analysis. The data set is classed as cell-based. The essentials: as §1
Data set [4] concerns MDA-MB-231. Kind of data set: Inhibition of cell migration in human MDA-MB-231 cells assessed as reduction of cell migrated into scratched area after 16 to 24 hrs by wound healing assay. The data set is classed as functional, cell-based. Summed up: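 Cells seeded at 200000/well and grown 24 h to a confluent monolayer at 37°C, 5% CO2. Each well scratched with a sterile pipet tip and photographed at 0 h. Compound added at 2.5 up to 25 μM (0.25% DMSO final). Migration into the wound photographed at 16 and 24 h. Quadruplicate wells on two different days.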

Data set [5] addresses Heat shock protein HSP 90-alpha (Homo sapiens) (UniProt P07900). Nature of the data set: Inhibition of Hsp90alpha in human MDA-MB-231 cells assessed as Akt degradation at 80 uM by Western blot analysis. Format: cell-based. The essentials:
as §1

The target of data set [6] is Endoplasmin (Homo sapiens) (UniProt P14625). Kind of data set: Inhibition of Gpr94 in human RPMI18226 cells assessed as decrease in IGF-II secretion at 0.25 to 2 fold antiproliferative IC50 concentration by Western blot analysis. The data set is classed as cell-based. The essentials:
as §1

Data set [7] has the same target. Nature of the data set: Inhibition of recombinant Grp94 (unknown origin) assessed as tracer bound at 25 uM after 24 hrs by fluorescence polarization assay relative to control. On the set-up: scale not given: the % may be the effect or the level left. Summed up: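 Single-point screen at 25 μM. Recombinant cGrp94 (10 nM) and FITC-geldanamycin tracer (6 nM) incubated 24 h at 4°C with rocking in HEPES pH 7.3 buffer containing molybdate, DTT, NP-40 and BGG (1% DMSO). Polarization read at 485/528 nm. Percent tracer bound scaled between DMSO mP (100%) and free tracer mP (0%). Geldanamycin 50 nM was the positive control. Triplicate.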
On the technique in general: Polarisation of emitted light reports the rotation of a fluorescent probe.

The subject of data set [8] is MDA-MB-231. Nature of the data set: Antiproliferative activity against human MDA-MB-231 cells after 72 hrs by MTS/PMS proliferation assay. The data set is classed as functional, cell-based. The conditions noted are these: MDA-MB-231, 72 h. Summed up: (§2)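 Cells kept in RPMI1640 (RPMI 8226) or DMEM (MDA-MB-231) with nonessential amino acids, 2 mM L-glutamine, penicillin/streptomycin and 10% FBS at 37°C, 5% CO2. Seeded at 2000/well, attached overnight, then given compound across a concentration range in 1% DMSO final for 72 h. Viable cells read by MTS/PMS. 1% DMSO wells set as 100%. IC50 from separate triplicate experiments.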

Data set [9] is described as follows: Antiproliferative activity against human RPMI18226 cells after 72 hrs by MTS/PMS proliferation assay. Format: functional, cell-based. The conditions noted are these: RPMI18226, 72 h. Summed up: as §2
For data set [10], the target named is Endoplasmin (Homo sapiens) (UniProt P14625). Kind of data set: Binding affinity to Gpr94 in human RPMI18226 cells using 9G10 antibody by immunoblotting analysis. The data set is classed as cell-based. Summed up: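 Radicicol 15 μM was the positive control and DMSO the negative control. Detergent lysates pulled down with conformation-specific anti-Grp94 antibody 9G10 on protein G magnetic beads, then immunoblotted for Grp94.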

The subject of data set [11] is MDA-MB-231. Kind of data set: Cytotoxicity against human MDA-MB-231 cells at 2.5 to 25 uM after 24 hrs. The data set is classed as cell-based. The conditions noted are these: mda-mb-231, 24 h.
Data set [12] concerns the target Heat shock protein HSP 90-alpha (Homo sapiens) (UniProt P07900). Kind of data set: Inhibition of Hsp90alpha in human MDA-MB-231 cells assessed as cyclin D1 degradation at 80 uM by Western blot analysis. Format: cell-based. Summed up:
as §1

In data set [13] the target is Endoplasmin (Homo sapiens) (UniProt P14625). Kind of data set: Inhibition of Gpr94 in human MDA-MB-231 cells assessed as decrease in IGF-II secretion at 1 to 10 uM by Western blot analysis. The data set is classed as cell-based. The essentials:
as §1

Data set [14] deals with Heat shock protein HSP 90-alpha (Homo sapiens) (UniProt P07900). Nature of the data set: Inhibition of Hsp90alpha in human RPMI18226 cells assessed as Akt degradation at 0.5 to 5 fold antiproliferative IC50 concentration by Western blot analysis. The data set is classed as cell-based. The essentials:
as §1

Data set [15] shares this target. Nature of the data set: Inhibition of Hsp90alpha in human MDA-MB-231 cells assessed as cyclin D1 degradation at 60 uM by Western blot analysis. Format: cell-based. The essentials: as §1
Data set [16] has the same target. Nature of the data set: Inhibition of Hsp90alpha in human RPMI18226 cells assessed as cyclin D1 degradation at 0.5 to 5 fold antiproliferative IC50 concentration by Western blot analysis. The data set is classed as cell-based. The essentials: as §1
Data set [17] has the same target. Nature of the data set: Inhibition of Hsp90alpha in human MDA-MB-231 cells assessed as Akt degradation at 60 uM by Western blot analysis. The data set is classed as cell-based. The essentials: as §1

Sequence of Endoplasmin (Homo sapiens) (P14625 whole entry): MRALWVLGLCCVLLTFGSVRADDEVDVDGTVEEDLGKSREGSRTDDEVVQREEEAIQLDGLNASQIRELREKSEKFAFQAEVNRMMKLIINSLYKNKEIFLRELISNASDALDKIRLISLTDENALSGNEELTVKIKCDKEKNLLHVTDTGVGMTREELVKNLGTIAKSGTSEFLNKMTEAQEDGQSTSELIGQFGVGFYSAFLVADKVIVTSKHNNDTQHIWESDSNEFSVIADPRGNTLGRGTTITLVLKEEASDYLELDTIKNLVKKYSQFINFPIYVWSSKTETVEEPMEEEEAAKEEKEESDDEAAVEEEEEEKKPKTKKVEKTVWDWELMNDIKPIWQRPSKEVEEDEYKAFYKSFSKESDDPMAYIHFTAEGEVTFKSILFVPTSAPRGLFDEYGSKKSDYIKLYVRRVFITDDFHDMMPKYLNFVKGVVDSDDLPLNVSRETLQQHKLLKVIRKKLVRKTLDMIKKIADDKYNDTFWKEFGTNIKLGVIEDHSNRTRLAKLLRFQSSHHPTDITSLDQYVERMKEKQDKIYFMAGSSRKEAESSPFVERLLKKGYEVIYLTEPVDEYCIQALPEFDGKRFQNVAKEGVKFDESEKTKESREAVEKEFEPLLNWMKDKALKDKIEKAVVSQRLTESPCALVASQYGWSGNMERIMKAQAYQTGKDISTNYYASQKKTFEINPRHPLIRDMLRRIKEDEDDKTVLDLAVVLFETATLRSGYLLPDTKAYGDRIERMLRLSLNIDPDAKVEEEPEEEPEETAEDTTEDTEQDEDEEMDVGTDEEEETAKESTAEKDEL

What is called IC50 is the midpoint of a concentration-inhibition curve. Turning to `COC(=O)c1c(O)cc(O)c(Cl)c1CCC(=O)Nc1nccs1`, the Activity entry was “Dose-dependent effect” in [1], 6.6% in [7], “Dose-dependent effect” in [10] and “Non-toxic” in [11]. For the same molecule, the inhibition result in [2], in data set [3], in [5], in data set [6], in data set [12] and in data set [13] was “Active” each time. The inhibition entry in [4] was “Dose-dependent effect”. Moreover, the concentration for half-maximal inhibition (IC50) in data set [8] turned out to be 16 µM; in data set [9], 7.83 µM.

For the molecule `COC(=O)c1c(O)cc(O)c(Cl)c1CCC(=O)Nc1ccccn1`, the Activity result in data set [1] is “Dose-dependent effect”; in data set [7] it was 1%; in data set [10] it was “Dose-dependent effect”; in data set [11], “Non-toxic”. Further, in data set [4], the inhibition result is “Dose-dependent effect”. For the same molecule, the inhibition entry in data set [6] and in data set [13] was “Active” in each case. Also, the inhibition result in data set [14], in data set [15], in [16] and in data set [17] was “inactive” each time. Besides, the IC50 in [8] worked out at 12 µM; in [9], 9.12 µM.
